Reference: ChEMBL document CHEMBL1122137, “Antiinflammatory properties of 8-aryl-5-isopropyl-2H-1,3-dioxolo[4,5-g]quinazolin-6(5H)-ones and -thiones” (1982)

How the values were obtained:
Type in all cases: functional
Rattus norvegicus [1] = assay: Inhibition of carrageenan edema in rats was determined after peroral administration of 100 mg/kg; conditions: route oral
In short: (§1)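 Male Wistar rats (150–175 g) dosed orally, in mg/kg, as a suspension in 0.5% carboxymethylcellulose (1 mL/kg), 1 h before subplantar injection of 0.1 mL of 1% Type 402 carrageenin. Paw edema measured by electronic plethysmography at 3 h. Swelling (3 h minus 0 h) per rat; treated-group mean expressed as percent of vehicle-control mean.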

Rattus norvegicus [2] = assay: Nonnarcotic analgesic effect was determined after peroral administration in rats; conditions: po, read-out: MED
Rattus norvegicus [3] = assay: Bronchoconstrictor effect of bradykinin was determined after intravenous administration in rats
Rattus norvegicus [4] = organism: Rattus norvegicus; assay: Inhibition of the development of adjuvant-induced polyarthritis in rats was determined
Rattus norvegicus [5] = assay: Inhibition of carrageenan edema in adrenalectomized rats was determined after peroral administration; conditions: po
In short: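 Carrageenin paw edema run as in intact rats, but male Wistar rats were bilaterally adrenalectomized under ether and allowed 7 days to recover. They drank 1.0% NaCl plus 2.5% dextrose and ate standard chow. Oral dosing in 0.5% CMC 1 h before subplantar 1% carrageenin. Plethysmographic swelling at 3 h, as percent of vehicle-treated controls.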

Rattus norvegicus [6] = assay: Inhibition of carrageenan edema in normal rats was determined after peroral administration; conditions: po; in short: as §1
Rattus norvegicus [7] = assay: Bronchoconstrictor effect of bradykinin was determined after intravenous administration in rats.
Rattus norvegicus [8] = assay: Nonnarcotic analgesic effect was determined after peroral administration in rats.; conditions: po, read-out: MED

Row | SMILES | inhibition in vivo at 100 mg/kg (Rattus norvegicus [1]) | ED50 (Rattus norvegicus [1]) | ED50 (Rattus norvegicus [4]) | ED50 (Rattus norvegicus [6]) | further results
1 | CC(C)n1c(=O)nc(-c2ccc(OCc3ccccc3)cc2)c2cc3c(cc21)OCO3 | 17% |  |  |  | 
2 | CC(C)n1c(=S)nc(-c2ccc(F)cc2)c2cc3c(cc21)OCO3 | 49% |  |  |  | 
3 | CC(C)n1c(=O)nc(-c2cccc(F)c2)c2cc3c(cc21)OCO3 |  | 9 mg/kg | 9 mg/kg | 9 mg/kg | minimal effective dose (Rattus norvegicus [2]): 11 mg/kg; ED50 (Rattus norvegicus [3]): 0.05 mg/kg; ED50 (Rattus norvegicus [5]): 14 mg/kg
4 | CC(C)n1c(=S)nc(-c2cccc(F)c2)c2cc3c(cc21)OCO3 | 36% |  |  |  | 
5 | CC(C)n1c(=S)nc(-c2cccc([N+](=O)[O-])c2)c2cc3c(cc21)OCO3 | 0% |  |  |  | 
6 | CC(C)n1c(=O)nc(-c2ccccc2)c2cc3c(cc21)OCO3 |  | 7 mg/kg | 3 mg/kg | 8 mg/kg | ED50 (Rattus norvegicus [7]): 0.012 mg/kg; minimal effective dose (Rattus norvegicus [2]): 50 mg/kg; ED50 (Rattus norvegicus [5]): 9 mg/kg
7 | CC(C)n1c(=O)nc(-c2cccc([N+](=O)[O-])c2)c2cc3c(cc21)OCO3 | 28% |  |  |  | 
8 | CC(C)n1c(=O)nc(-c2ccc(C(=O)O)cc2)c2cc3c(cc21)OCO3 | 33% |  |  |  | 
9 | CC(C)n1c(=O)nc(-c2ccc(F)cc2)c2cc3c(cc21)OCO3 |  | 8 mg/kg | 6 mg/kg | 8 mg/kg | ED50 (Rattus norvegicus [7]): 0.17 mg/kg; minimal effective dose (Rattus norvegicus [2]): 4 mg/kg; ED50 (Rattus norvegicus [5]): 20 mg/kg
10 | Cc1ccccc1C1NC(=O)N(C(C)C)c2cc3c(cc21)OCO3 (stereo unspecified) |  | 50 mg/kg |  |  | 
11 | COc1cccc(-c2nc(=O)n(C(C)C)c3cc4c(cc23)OCO4)c1 | 12% |  |  |  | 
12 | CC(C)n1c(=O)nc(-c2ccc3c(c2)OCO3)c2cc3c(cc21)OCO3 | 21% |  |  |  | 
13 | Cc1ccc(-c2nc(=O)n(C(C)C)c3cc4c(cc23)OCO4)cc1 | 22% |  |  |  | 
14 | Cc1ccccc1-c1nc(=O)n(C(C)C)c2cc3c(cc12)OCO3 |  | 65 mg/kg |  |  | 
15 | CC(C)n1c(=O)nc(-c2ccccc2[N+](=O)[O-])c2cc3c(cc21)OCO3 |  | 39 mg/kg |  |  | 
16 | CC(C)c1ccc(-c2nc(=S)n(C(C)C)c3cc4c(cc23)OCO4)cc1 | 10% |  |  |  | 
17 | CC(C)n1c(=O)nc(-c2ccc(Cl)c(Cl)c2)c2cc3c(cc21)OCO3 | 30% |  |  |  | 
18 | CC(C)n1c(=S)nc(-c2ccccc2)c2cc3c(cc21)OCO3 |  | 7 mg/kg | 6 mg/kg | 7 mg/kg | ED50 (Rattus norvegicus [7]): 0.047 mg/kg
19 | COc1ccc2c(c1)c(CC(=O)O)c(C)n2C(=O)c1ccc(Cl)cc1 [INDOMETHACIN] |  | 5 mg/kg | 0.1 mg/kg | 5 mg/kg | minimal effective dose (Rattus norvegicus [8]): 4 mg/kg; ED50 (Rattus norvegicus [5]): 6 mg/kg
20 | CCCCC1C(=O)N(c2ccccc2)N(c2ccccc2)C1=O [PHENYLBUTAZONE] |  | 25 mg/kg | 5 mg/kg | 25 mg/kg | minimal effective dose (Rattus norvegicus [8]): 9 mg/kg; ED50 (Rattus norvegicus [5]): 30 mg/kg
21 | Cc1ccc2c(-c3ccccc3)nc(=O)n(C(C)C)c2c1 [PROQUAZONE] |  | 5 mg/kg | 1 mg/kg | 5 mg/kg | minimal effective dose (Rattus norvegicus [8]): 1 mg/kg; ED50 (Rattus norvegicus [5]): 6 mg/kg
